According to ChEMBL document CHEMBL1138119, “Extremely potent orally active benzo[g]quinoline analogue of the dopaminergic prodrug: 1-propyl-trans-2,3,4,4a,5,7,8,9,10,10a-decahydro-1H-benzo-[g]quinolin-6-one [corrected]” (2006):
Activity calls are given as the source filed them. No cut-off for these calls is given here.

Tests used:
[1] = target: D(1A) dopamine receptor (Rattus norvegicus) (UniProt P18901); experiment: Displacement of [3H]SCH-23390 from dopamine D1 receptor in rat corpus striatum membrane at 100nM; assay type: cell membranes
Sequence of D(1A) dopamine receptor (Rattus norvegicus) (P18901 whole entry): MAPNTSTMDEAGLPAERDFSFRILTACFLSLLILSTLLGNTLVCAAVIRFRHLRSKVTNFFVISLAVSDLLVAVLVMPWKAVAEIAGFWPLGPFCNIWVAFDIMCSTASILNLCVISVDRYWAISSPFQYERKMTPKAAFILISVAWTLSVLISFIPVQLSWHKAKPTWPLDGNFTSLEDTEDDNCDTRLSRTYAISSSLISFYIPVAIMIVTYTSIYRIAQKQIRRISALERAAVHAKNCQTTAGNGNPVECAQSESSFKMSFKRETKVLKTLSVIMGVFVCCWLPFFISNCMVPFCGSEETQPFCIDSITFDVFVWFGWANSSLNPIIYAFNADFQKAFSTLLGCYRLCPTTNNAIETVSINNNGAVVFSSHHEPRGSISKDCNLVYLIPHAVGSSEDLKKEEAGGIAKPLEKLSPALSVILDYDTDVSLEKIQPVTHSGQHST

[2] = target: D(2) dopamine receptor (Rattus norvegicus) (UniProt P61169); experiment: Displacement of [3H]spiperone from dopamine D2 receptor in rat corpus striatum membrane at 100nM; assay type: cell membranes
Sequence of D(2) dopamine receptor (Rattus norvegicus) (P61169 whole entry): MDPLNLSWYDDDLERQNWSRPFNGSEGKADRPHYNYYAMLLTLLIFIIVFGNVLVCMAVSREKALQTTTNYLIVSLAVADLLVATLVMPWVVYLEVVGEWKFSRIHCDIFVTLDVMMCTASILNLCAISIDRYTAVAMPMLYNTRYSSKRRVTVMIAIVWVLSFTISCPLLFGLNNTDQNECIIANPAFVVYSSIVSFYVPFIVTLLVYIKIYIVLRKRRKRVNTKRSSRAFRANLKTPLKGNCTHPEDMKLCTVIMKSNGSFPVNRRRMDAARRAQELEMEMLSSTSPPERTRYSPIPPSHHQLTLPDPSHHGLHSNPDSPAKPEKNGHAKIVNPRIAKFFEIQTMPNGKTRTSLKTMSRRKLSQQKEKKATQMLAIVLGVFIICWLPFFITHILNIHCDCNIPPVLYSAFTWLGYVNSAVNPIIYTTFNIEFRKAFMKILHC
Method in brief: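 Inhibition of [3H]spiperone binding (0.50 nM; Kd 0.20 nM) to dopamine receptors in rat corpus striatum membranes, in vitro. Displacement was measured at a single fixed test concentration.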

[3] = target: D(3) dopamine receptor (Homo sapiens) (UniProt P35462); experiment: Displacement of [3H]spiperone from human dopamine D3 receptor expressed in CHO cells at 50nM; assay type: cell-based
Sequence of D(3) dopamine receptor (Homo sapiens) (P35462 whole entry): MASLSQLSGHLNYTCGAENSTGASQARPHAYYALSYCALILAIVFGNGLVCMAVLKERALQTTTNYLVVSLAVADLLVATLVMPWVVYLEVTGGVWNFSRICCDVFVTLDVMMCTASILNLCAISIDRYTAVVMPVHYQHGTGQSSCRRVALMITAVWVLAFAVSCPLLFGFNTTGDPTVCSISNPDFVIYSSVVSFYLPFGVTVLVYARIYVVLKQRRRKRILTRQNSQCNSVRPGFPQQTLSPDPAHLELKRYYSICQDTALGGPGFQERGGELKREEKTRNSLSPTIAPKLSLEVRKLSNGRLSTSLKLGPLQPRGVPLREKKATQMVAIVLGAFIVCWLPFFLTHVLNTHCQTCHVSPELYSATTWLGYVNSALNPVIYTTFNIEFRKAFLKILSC
Method in brief: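 CHO membranes with cloned human D3 (26 µg protein) in 25 mM Tris-HCl pH 7.4, 6.0 mM MgCl2, 1.0 mM EDTA. […] Incubated 60 min at 25 °C, filtered on PEI-treated GF/C, and counted by scintillation. Measured at a single test concentration.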

[4] = target: T1, D(4) dopamine receptor (Homo sapiens) (UniProt P21917); experiment: Displacement of [3H]nemonapride from human dopamine D4 receptor at 50nM
T1 sequence (whole entry): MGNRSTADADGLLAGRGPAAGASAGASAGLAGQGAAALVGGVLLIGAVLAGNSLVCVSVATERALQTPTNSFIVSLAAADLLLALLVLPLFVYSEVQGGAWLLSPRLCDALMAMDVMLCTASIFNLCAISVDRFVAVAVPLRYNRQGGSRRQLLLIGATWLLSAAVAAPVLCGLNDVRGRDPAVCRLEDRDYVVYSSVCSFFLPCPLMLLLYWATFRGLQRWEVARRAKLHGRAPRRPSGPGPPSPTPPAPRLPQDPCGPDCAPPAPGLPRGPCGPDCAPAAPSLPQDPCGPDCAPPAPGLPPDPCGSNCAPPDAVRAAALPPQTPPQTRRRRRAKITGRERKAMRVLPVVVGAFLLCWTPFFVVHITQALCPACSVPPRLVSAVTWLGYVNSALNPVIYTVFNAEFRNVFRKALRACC
Method in brief: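 Inhibition of [3H]nemonapride binding (0.50 nM; Kd 0.20 nM) to cloned human D4 receptors, in vitro. Displacement was measured at a single fixed test concentration.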

Rattus norvegicus [5] = experiment: Effect on striatal dopamine release in rat at 1umol/kg, sc; assay type: functional, organism-based
Method in brief: (§1)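 Striatal microdialysis in freely moving rats, done by a previously described procedure. Doses were given sc or po. Dopamine levels are expressed relative to basal dopamine levels, as mean (SEM) from four rats.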

Rattus norvegicus [6] = experiment: Decrease in striatal dopamine levels in rat at 1 nmol/kg, sc; assay type: functional; design: scale not given: the % may be the effect or the level left; method in brief: as §1
Rattus norvegicus [7] = experiment: Decrease in striatal dopamine levels in rat at 3 nmol/kg, sc; assay type: functional; design: scale not given: the % may be the effect or the level left; method in brief: as §1
Rattus norvegicus [8] = experiment: Decrease in striatal dopamine levels in rat at 10 nmol/kg, sc; assay type: functional; design: scale not given: the % may be the effect or the level left; method in brief: as §1
Rattus norvegicus [9] = experiment: Decrease in striatal dopamine levels in rat at 3 nmol/kg, po; assay type: functional; design: scale not given: the % may be the effect or the level left; method in brief: as §1
Rattus norvegicus [10] = experiment: Decrease in striatal dopamine levels in rat at 10 nmol/kg, po; assay type: functional; design: scale not given: the % may be the effect or the level left; method in brief: as §1

Row | SMILES | Activity [1] | Activity [2] | Activity [3] | Activity [4] | Activity (Rattus norvegicus [5]) | Activity (Rattus norvegicus [6]) | Activity (Rattus norvegicus [7]) | Activity (Rattus norvegicus [8]) | Activity (Rattus norvegicus [9]) | Activity (Rattus norvegicus [10])
1 | CCCN1CCCC2CC3=C(CCCC3=O)CC21 (single isomer, unassigned; (+)) | 7% | 3% | 28% | -19% | inactive | – | – | – | – | –
2 | CCCN1CCCC2CC3=C(CCCC3=O)CC21 (single isomer, unassigned; (-)) [listing 1 of 2 here] | – | – | – | – | – | 20% | 20% | 20% | 45% | 60%
3 | CCCN1CCCC2CC3=C(CCCC3=O)CC21 (single isomer, unassigned; (-)) [listing 2 of 2 here] | -1% | 15% | 23% | -4% | – | – | – | – | – | –
